Test results taken from ChEMBL document CHEMBL3864175, “Sulfonamides as Selective NaV1.7 Inhibitors: Optimizing Potency and Pharmacokinetics to Enable in Vivo Target Engagement” (ACS Med Chem Lett, 2016).

What was measured:
[1] = Unbound clearance in rat at 0.5 mg/kg, iv by LC-MS/MS analysis; assay type: ADME, organism-based; conditions: in vivo
Procedure, shortened: (§1)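 Male rats, n = 2 per group, dosed intravenously at 0.5 mg/kg as a solution in 100% DMSO. Unbound clearance is derived from total clearance.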

[2] = molecular target: T1, Sodium channel protein type 9 subunit alpha (Homo sapiens, UniProt Q15858); assay: Inhibition of human Nav1.7 expressed in HEK293 cells assessed as inhibition of sodium current at holding potential of -60 mV measured for 3 to 5 mins by whole cell voltage clamp method; assay type: cell-based
T1 sequence (Q15858 whole entry): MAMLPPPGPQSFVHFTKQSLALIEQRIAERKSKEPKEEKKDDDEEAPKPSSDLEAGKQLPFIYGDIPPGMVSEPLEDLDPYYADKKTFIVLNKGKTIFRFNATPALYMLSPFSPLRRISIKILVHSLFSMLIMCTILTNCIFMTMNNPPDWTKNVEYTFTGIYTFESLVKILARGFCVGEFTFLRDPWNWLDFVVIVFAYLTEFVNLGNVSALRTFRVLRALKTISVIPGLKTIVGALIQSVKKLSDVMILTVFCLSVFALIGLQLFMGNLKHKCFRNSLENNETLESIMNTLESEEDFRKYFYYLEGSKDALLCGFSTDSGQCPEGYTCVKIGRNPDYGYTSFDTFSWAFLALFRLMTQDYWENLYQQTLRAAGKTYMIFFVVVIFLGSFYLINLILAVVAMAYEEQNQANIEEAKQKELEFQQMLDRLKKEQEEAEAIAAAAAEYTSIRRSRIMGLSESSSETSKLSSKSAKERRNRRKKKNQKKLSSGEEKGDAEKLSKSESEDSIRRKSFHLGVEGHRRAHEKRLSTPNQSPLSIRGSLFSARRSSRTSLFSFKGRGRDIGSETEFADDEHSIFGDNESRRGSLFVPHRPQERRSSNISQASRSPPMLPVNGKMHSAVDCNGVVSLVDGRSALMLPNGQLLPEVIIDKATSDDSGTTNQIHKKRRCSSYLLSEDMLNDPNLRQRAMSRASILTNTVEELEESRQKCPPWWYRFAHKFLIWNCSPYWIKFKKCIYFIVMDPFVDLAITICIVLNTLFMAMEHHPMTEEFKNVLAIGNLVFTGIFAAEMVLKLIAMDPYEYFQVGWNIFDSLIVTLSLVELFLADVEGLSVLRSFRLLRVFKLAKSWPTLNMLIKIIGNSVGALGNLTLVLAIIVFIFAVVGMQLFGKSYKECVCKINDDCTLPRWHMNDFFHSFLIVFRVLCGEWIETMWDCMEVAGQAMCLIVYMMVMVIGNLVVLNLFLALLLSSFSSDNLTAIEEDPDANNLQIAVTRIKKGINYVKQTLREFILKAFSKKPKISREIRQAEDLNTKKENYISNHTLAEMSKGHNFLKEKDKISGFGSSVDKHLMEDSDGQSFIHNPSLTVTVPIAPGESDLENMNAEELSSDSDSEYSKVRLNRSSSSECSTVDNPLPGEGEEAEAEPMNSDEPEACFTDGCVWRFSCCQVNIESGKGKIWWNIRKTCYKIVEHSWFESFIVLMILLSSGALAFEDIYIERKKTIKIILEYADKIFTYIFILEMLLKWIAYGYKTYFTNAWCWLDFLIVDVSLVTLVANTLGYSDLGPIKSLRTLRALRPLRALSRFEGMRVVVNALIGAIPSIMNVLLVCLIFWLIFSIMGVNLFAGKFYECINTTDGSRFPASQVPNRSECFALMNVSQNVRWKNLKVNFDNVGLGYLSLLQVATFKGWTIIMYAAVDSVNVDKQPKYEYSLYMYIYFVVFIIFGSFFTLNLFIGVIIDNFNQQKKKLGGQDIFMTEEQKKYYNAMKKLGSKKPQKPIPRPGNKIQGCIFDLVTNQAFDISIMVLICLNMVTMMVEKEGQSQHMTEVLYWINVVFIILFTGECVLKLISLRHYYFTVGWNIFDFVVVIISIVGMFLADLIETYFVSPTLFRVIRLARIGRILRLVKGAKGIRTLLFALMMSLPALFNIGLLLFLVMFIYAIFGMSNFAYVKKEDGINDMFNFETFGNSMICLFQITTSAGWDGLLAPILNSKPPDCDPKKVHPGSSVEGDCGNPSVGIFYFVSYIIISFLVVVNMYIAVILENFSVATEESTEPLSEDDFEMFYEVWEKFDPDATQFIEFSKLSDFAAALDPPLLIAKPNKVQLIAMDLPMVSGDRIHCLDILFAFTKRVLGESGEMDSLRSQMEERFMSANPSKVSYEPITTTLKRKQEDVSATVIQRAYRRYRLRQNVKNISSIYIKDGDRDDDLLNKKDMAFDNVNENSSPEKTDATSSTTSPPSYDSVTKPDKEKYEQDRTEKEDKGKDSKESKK

[3] = molecular target: Sodium channel protein type 2 subunit alpha (Homo sapiens, UniProt Q99250); assay: Inhibition of 20% inactivated human Nav1.2 expressed in CHO cells assessed as inhibition of peak inward current by whole cell patch clamp method; assay type: cell-based
[4] = molecular target: Sodium channel protein type 5 subunit alpha (Homo sapiens, UniProt Q14524); assay: Inhibition of 20% inactivated human Nav1.5 expressed in HEK293 cells assessed as inhibition of peak inward current by whole cell patch clamp method; assay type: cell-based
Sequence of Sodium channel protein type 5 subunit alpha (Q14524 whole entry): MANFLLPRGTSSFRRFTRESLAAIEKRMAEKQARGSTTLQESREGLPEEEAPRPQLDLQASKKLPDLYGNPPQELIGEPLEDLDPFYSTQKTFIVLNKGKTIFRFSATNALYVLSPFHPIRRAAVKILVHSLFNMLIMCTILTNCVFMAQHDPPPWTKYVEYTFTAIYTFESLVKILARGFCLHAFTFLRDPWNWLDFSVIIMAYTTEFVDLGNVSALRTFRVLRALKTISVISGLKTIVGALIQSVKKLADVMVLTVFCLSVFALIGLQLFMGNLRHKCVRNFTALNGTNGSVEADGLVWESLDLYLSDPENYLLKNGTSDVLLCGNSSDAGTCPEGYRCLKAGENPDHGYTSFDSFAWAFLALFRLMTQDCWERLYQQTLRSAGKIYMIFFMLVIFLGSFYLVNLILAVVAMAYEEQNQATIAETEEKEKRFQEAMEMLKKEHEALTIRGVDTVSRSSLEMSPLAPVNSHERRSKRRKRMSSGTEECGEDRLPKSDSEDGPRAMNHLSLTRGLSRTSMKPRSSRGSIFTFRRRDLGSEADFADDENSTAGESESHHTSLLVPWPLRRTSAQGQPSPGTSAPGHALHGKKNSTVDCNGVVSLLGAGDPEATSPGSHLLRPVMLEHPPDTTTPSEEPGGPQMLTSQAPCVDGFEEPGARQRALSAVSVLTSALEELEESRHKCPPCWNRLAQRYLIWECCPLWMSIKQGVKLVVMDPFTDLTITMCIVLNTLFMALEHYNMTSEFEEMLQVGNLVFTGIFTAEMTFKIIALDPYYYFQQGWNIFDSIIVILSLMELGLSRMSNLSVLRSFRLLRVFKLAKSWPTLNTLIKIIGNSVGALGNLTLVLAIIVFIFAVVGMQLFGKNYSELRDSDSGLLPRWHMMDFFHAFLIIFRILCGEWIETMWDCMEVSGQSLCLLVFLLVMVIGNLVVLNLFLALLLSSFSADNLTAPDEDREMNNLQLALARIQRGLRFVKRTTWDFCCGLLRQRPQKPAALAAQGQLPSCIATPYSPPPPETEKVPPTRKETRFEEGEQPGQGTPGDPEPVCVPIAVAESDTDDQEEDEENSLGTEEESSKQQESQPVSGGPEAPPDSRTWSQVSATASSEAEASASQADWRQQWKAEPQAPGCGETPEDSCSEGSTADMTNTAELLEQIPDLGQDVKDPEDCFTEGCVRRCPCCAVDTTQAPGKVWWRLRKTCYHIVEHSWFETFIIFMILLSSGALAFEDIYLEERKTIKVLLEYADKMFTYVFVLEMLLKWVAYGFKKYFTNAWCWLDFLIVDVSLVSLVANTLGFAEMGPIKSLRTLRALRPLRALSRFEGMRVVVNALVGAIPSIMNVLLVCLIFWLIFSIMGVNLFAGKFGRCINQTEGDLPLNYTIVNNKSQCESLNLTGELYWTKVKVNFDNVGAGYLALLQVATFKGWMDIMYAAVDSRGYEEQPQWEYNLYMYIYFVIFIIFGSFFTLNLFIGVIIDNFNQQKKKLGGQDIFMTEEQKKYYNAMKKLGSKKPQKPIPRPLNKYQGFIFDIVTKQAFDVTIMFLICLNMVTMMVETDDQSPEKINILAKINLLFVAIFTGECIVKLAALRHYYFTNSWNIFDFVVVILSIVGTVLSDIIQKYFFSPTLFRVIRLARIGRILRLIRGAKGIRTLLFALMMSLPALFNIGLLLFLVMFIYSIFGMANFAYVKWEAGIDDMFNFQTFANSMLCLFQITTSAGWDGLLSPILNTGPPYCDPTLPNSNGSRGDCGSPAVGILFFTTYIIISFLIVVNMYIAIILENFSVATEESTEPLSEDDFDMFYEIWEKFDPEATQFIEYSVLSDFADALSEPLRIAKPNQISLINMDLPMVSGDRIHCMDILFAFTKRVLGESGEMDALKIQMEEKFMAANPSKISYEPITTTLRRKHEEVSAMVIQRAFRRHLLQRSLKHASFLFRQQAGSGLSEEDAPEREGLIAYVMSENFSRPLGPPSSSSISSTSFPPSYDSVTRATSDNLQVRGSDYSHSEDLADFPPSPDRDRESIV

[5] = molecular target: T1, Sodium channel protein type 9 subunit alpha; assay: Inhibition of 20% inactivated human Nav1.7 expressed in HEK293 cells assessed as inhibition of peak inward current by whole cell patch clamp method; assay type: cell-based
Procedure, shortened: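 Electrophysiological block was measured with cells depolarized to a voltage that gave 20% channel inactivation, as opposed to a fully non-inactivated (closed) holding condition.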

[6] = Half life in rat at 0.5 mg/kg, iv by LC-MS/MS analysis; assay type: ADME, organism-based; conditions: in vivo; procedure, shortened: as §1
[7] = Cmax in rat at 10 mg/kg, po by LC-MS/MS analysis; assay type: ADME, organism-based; parameters: dose 10 mg/kg, route oral; conditions: in vivo
Procedure, shortened: (§2)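 Rats dosed orally at 10 mg/kg as a solution in 30% HPBCD/70% water, brought to pH 10 with KOH.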

[8] = Tmax in rat at 10 mg/kg, po by LC-MS/MS analysis; assay type: ADME, organism-based; conditions: in vivo; procedure, shortened: as §2
[9] = Oral bioavailability in rat at 10 mg/kg by LC-MS/MS analysis; assay type: ADME, organism-based; conditions: in vivo; procedure, shortened: as §2
[10] = Oral bioavailability in dog at 1.7 mg/kg by LC-MS/MS analysis; assay type: ADME, organism-based, Canis lupus familiaris; conditions: in vivo
Procedure, shortened: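 Dogs given a 1.7 mg/kg oral dose as a solution in 30% HPBCD/70% water/KOH at pH = 10; plasma parameters derived from this oral dosing, with the iv dose at 0.5 mg/kg in the same vehicle.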

[11] = Fraction unbound in dog plasma at 5 uM by LC-MS/MS analysis; assay type: ADME, cell-free, Canis lupus familiaris
[12] = Drug excretion in bile duct cannulated Sprague-Dawley rat bile assessed as parent compound at 1 mg/kg, iv administered through catheter measured up to 24 hrs by LC-MS/MS analysis; assay type: ADME, organism-based; conditions: read-out: Drug excretion
[13] = Drug excretion in bile duct cannulated Sprague-Dawley rat urine assessed as parent compound at 1 mg/kg, iv administered through catheter measured up to 24 hrs by LC-MS/MS analysis; assay type: ADME, organism-based; conditions: read-out: Drug excretion
[14] = Drug excretion in bile duct cannulated Sprague-Dawley rat feces assessed as parent compound at 1 mg/kg, iv administered through catheter measured up to 24 hrs by LC-MS/MS analysis; assay type: ADME, organism-based; conditions: faeces, read-out: Drug excretion
Mus musculus = assay: Antipruritic activity in histamine-induced scratching C57BL/6 mouse model assessed as reduction in scratching bouts administered orally 120 mins prior to histamine challenge measured after 30 mins relative to vehicle-treated control; assay type: functional
Procedure, shortened: (§3)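 Male C57BL/6 mice dosed orally 120 min before intradermal histamine. Scratching bouts counted over 30 min and compared with vehicle by one-way ANOVA with Dunnett's test. Total and unbound plasma levels taken 30 min after histamine.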

[15] = Drug uptake in plasma of po dosed histamine induced C57BL/6 mouse model of scratching pretreated for 120 mins followed by histamine-challenge measured after 30 mins; assay type: ADME, organism-based; conditions: in vivo, 0.5 h; procedure, shortened: as §3
[16] = Total plasma concentration in histamine induced C57BL/6 mouse model of scratching at 20 mg/kg, po pretreated for 120 mins followed by histamine-challenge measured after 30 mins; assay type: ADME, organism-based; procedure, shortened: as §3
[17] = Unbound plasma concentration in histamine induced C57BL/6 mouse model of scratching at 5 mg/kg, po pretreated for 120 mins followed by histamine-challenge measured after 30 mins; assay type: ADME, organism-based; conditions: in vivo, 0.5 h; procedure, shortened: as §3
[18] = Unbound plasma concentration in histamine induced C57BL/6 mouse model of scratching at 60 mg/kg, po pretreated for 120 mins followed by histamine-challenge measured after 30 mins; assay type: ADME, organism-based; conditions: in vivo, 0.5 h; procedure, shortened: as §3

Structure (SMILES): COc1cc(C(F)(F)F)ccc1-c1ncnc2cc(S(=O)(=O)Nc3nccs3)ccc12
- CL free [1]: 34 L/h/kg
- IC50 [2]: 0.009 µM
- IC50 [3]: 2.1 µM
- IC50 [4]: 16 µM
- IC50 [5]: 0.14 µM
- half-life [6]: 1.9 h
- Cmax [7]: 3.4 µM
- Tmax [8]: 1.7 h
- bioavailability [9]: 100%
- bioavailability [10]: 53%
- fraction unbound at 5 µM [11]: 0.014
- dose excreted at 24 h [12]: 4.7%
- dose excreted at 24 h [13]: 0.02%
- dose excreted at 24 h [14]: 0.6%
- Activity (Mus musculus): Dose-dependent effect
- Drug uptake [15]: Dose-dependent effect
- concentration at 0.5 h [16]: 22 µM
- Cp(f) [17]: 0.11 µM
- Cp(f) [18]: 5.1 µM
